# Source: PubChem (several laboratories)
# Hits are enriched below; roughly 4.1% of the tested compounds scored in any of these assays.
# FLuc inhib CS: counter-screen for luciferase assay inhibitors: firefly luciferase inhibition; ATPLite firefly luciferase biochemical luminescence, 10 min; inhibition, % at 10 µM; 200,000 tested, 1.5% active; AID 1006;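 active means inhibition above about 50% when tested at 10 µM, limit read from the data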
# Target sequence (P08659 whole entry, looked up): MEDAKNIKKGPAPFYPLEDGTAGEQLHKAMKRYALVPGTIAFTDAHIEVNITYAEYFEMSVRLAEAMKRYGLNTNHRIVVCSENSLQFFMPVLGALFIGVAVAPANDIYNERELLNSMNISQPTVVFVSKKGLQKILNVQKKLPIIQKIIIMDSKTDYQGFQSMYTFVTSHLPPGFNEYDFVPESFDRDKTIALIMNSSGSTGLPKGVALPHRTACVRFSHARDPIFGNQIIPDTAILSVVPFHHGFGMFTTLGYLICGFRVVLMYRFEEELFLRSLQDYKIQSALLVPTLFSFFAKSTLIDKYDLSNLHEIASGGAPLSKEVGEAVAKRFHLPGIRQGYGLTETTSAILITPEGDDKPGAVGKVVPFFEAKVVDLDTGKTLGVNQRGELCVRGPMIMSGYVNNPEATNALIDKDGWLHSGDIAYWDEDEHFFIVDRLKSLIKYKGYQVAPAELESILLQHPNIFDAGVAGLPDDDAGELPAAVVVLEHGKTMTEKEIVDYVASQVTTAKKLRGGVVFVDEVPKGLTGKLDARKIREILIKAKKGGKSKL
# STAT1 activator: STAT1 signaling activation; NIH 3T3 STAT1-luciferase reporter, IFN-gamma, luminescence; 100% = IFN-gamma alone, no compound; activation (% of control), % at 5.5 µM; 200,000 tested, 2.6% active; AID 932;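 active means activation above the screen-wide mean activation plus 3 SD, cut at about 130% in these data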;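 further: raw ratio to IFN-gamma control signal so 100% means no change and 0% no light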
# APP 5'UTR act: activates APP 5'UTR luciferase reporter; SH-SY5Y APP 5'UTR luciferase reporter, luminescence; zero percent = DMSO vehicle wells; activation, % at 2 µM; 190,000 tested, 1% active;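 active means activation above a set limit, based on mean plus 3 SD of controls, cut at about 140% in these data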
# FLuc stim CS: affects firefly luciferase, flagging false hits in luciferase stimulation screens. P08659. ATPlite luciferase biochemical, luminescence, 10 min; 0 = ATP-free wells, 1 = DMSO control. activation factor at 10 µM. 200,000 tested, under 10 active;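 active means luciferase activation factor, scaled between plate controls, of at least 2 with compound at 10 µM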
#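 test system = cell-free luciferase reagent | medium = PBS as buffer for the ATP substrate | dosing = test compounds dosed from 2 mM stocks in 100% DMSO | incubation = 10 min at ambient temperature | detection = luminescence measurement of luciferase light output | benchmarks = low control with PBS replacing ATP, high control enzyme plus ATP without compound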
# NF-kB neuron act: raises NF-kB expression in human neuronal cells; NF-kB reporter expression; active compounds read high; fold change at 12.5 µM; 190,000 tested, 1.6% active; AID 1239; in the data active means fold change above about 3.3
# STAT1 activ conf: STAT1 activation, confirmation assay | shares compounds with STAT1 activator | NIH 3T3 STAT1-luciferase reporter, IFN-gamma potentiation, luminescence; 100% = IFN-gamma EC80 alone, no compound | activation (% of control), % at 5.7 µM | 1,200 tested, 97% active;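 active means activation above a set limit carried over from the earlier primary STAT1 screen, cut at about 140% in these data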;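 further: simple ratio to median IFN-gamma plus DMSO wells so 0% means no light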
# NFkB act STAT1ct: NF-kappaB activation in STAT1 activator counter-screen; shares compounds with STAT1 activator; HEK293T NF-kB luciferase reporter, TNF-alpha stimulated, luminescence; 100% = TNF-alpha with vehicle only; activation (% of control), % at 5.7 µM; 1,200 tested, 43% active;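 active means activation above the mean of solvent-only control wells plus 3 SD, set per campaign, cut at about 130% in these data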;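 further: TNF-alpha given at a submaximal dose yielding about 80% of full reporter signal; values are well signal over median control so 100% means no change and 0% no light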
# STAT3 act STAT1c: human STAT3 activation in STAT1 activator counter-screen; shares compounds with STAT1 activator; U3A cells STAT3-luciferase reporter, IL-6, luminescence; cells lack STAT1; 100 = IL-6 alone, no compound effect; activation (% of control), % at 5.7 µM; 1,200 tested, 46% active;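 active means activation above the solvent-only control well mean plus 3 SD, set per plate batch, cut at about 110% in these data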;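 further: 0% = no luminescence and 100% = median IL-6 plus DMSO wells; higher means more STAT3 reporter activation so hits are non-selective activators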
# An asterisk follows results filed as active; nt = no result shown.
SMILES,FLuc inhib CS,STAT1 activator,APP 5'UTR act,FLuc stim CS,NF-kB neuron act,others
COc1cc(C=C2C(=O)NC(=O)NC2=O)ccc1OCc1ccc([N+](=O)[O-])cc1,52.3*,152.0*,1.7,0.5,3.42*,STAT1 activ conf=174.6*;NFkB act STAT1ct=136.2*;STAT3 act STAT1c=121.5*
Cc1nn(Cc2c(Cl)cccc2Cl)c(Cl)c1C(=O)O,-5.7,95.7,9.8,1.1,1.04,
CCN1CCN(Cc2cc(OC)c(OC)cc2[N+](=O)[O-])CC1,4.9,92.0,-1.2,1,1.14,
O=C1NC(=O)N(Cc2ccco2)C(=O)/C1=C\c1cccn1CCOc1ccc(Cl)cc1,-11.6,108.2,-6.8,1.1,1.19,
CCOC(=O)Cn1cc([N+](=O)[O-])nc1[N+](=O)[O-],-2.0,87.1,-21.2,1,1.68,
COc1ccc(-c2cc(=O)c3c(OC)c(OC)c(OC)cc3o2)cc1,4.6,104.5,1.8,1,0.82,
CC(C(=O)c1c[nH]c2ccccc12)N1CCc2ccccc2C1 (stereo unspecified),-7.7,112.6,4.3,1.1,0.93,
CC(=O)Nc1ccccc1C(=O)OCc1ccccc1F,-9.1,145.2*,2.8,1.1,0.99,
CN(C)C(=O)Oc1cccc(-c2cn3cc(Cl)ccc3n2)c1,74.7*,121.6,45.7,0.3,1.13,
COC(=O)C(O)(c1ccc(NC(=S)NC(=O)c2ccc(Cl)cc2Cl)cc1)C(F)(F)F (stereo unspecified),-7.6,102.0,14.6,1.1,1.35,
CC(C)(C)C(=O)NC1CCSC1=O (stereo unspecified),-7.9,99.5,0.8,1.1,1.27,
CCCCc1nc(N2CCNCC2)c(C#N)c2c1CSC(C)(C)C2,-9.9,96.6,20.0,1.1,0.97,
CCN(c1ccc(C(O)(C(=O)OC)C(F)(F)F)cc1)S(=O)(=O)c1ccccc1 (stereo unspecified),-2.2,97.9,16.8,1,1.31,
COc1ccc(-c2nc3ccccc3c(=O)o2)cc1,54.9*,107.1,18.6,0.5,2.19,
CCOC(=O)c1c(NC(=O)C(c2ccccc2)c2ccccc2)sc2c1C1CCN2CC1,-5.4,99.9,-2.4,1.1,0.86,
COc1ccc(-c2cc(=NCCC(=O)O)c3cc(C)ccc3o2)cc1,12.6,153.4*,144.8*,0.9,3.7*,STAT1 activ conf=154.0*;NFkB act STAT1ct=131.3;STAT3 act STAT1c=102.7
CCOC(=O)c1c(-n2c(C)cc(C=C3C(=O)NC(=S)NC3=O)c2C)sc2c1CCCC2,-4.8,94.5,-0.1,1,5.57*,
COc1cccc(N2C(=O)NC(=O)/C(=C/c3ccc4c(c3)Cc3ccccc3-4)C2=O)c1,-4.3,130.9*,11.3,1,1.1,
CC1CCN(CC(=O)c2ccc3c(c2)OCCO3)CC1,8.5,138.8*,146.4*,0.9,1.1,
Cc1nc(Cl)sc1C(=O)Nc1ccc2ccccc2c1,15.8,134.2*,94.0,0.8,5.48*,
CN(C)C(=O)Oc1ccc(-c2cn3cc(Cl)ccc3n2)cc1,86.4*,141.4*,166.8*,0.1,6.84*,
CCN1CCN(c2nc3ccccc3s2)CC1,30.1,128.0,60.7,0.7,4.69*,
Cc1cc(C(=O)CS(=O)(=O)c2ccc(F)cc2)cc(C)c1OC(=O)N(C)C,62.6*,124.6,62.1,0.4,1.89,
CN(C)C(=O)Oc1ccc([N+](=O)[O-])cc1,-0.3,98.8,13.3,1,1.46,
CN(C)C(=O)Oc1ccc(-c2nnco2)cc1,-5.0,110.0,nt,1.1,1.1,
SMILES,FLuc inhib CS,STAT1 activator,APP 5'UTR act,FLuc stim CS,NF-kB neuron act,others
COc1ccc(-c2cc(=Nc3ccccc3)c3cc(C)ccc3o2)cc1,23.2,165.1*,134.2,0.8,8.59*,STAT1 activ conf=143.4*;NFkB act STAT1ct=131.5;STAT3 act STAT1c=97.0
Cn1c(O)c(C=NCc2cccs2)c(=O)n(C)c1=O,-4.0,100.2,1.0,1,1.15,
CCCCCCOc1ccc(CN2CCN(CC)CC2)cc1,14.0,104.8,144.8*,0.9,1.13,
CC1CCCN(CC(=O)c2ccc(Cl)c(Cl)c2)C1 (stereo unspecified),-4.3,105.1,-33.1,1,0.95,
O=C1NC(=O)C(=Cc2ccc(Oc3ccc([N+](=O)[O-])cc3)cc2)C(=O)N1,-1.7,109.1,16.8,1,1.21,
CC(=O)Nc1ccccc1C(=O)OCC(=O)c1ccccc1Cl,25.4,120.2,46.6,0.7,1.78,
O=C(c1cc2c(s1)-c1ccccc1OC2)N1CCC2(CC1)OCCO2,2.5,158.2*,142.4*,1,3.85*,STAT1 activ conf=195.6*;NFkB act STAT1ct=133.8*;STAT3 act STAT1c=118.8*
CC1(C)CN=C(Nc2nc3ccccc3s2)S1,34.4,135.9*,125.8,0.7,4.73*,
CN(C)C(=O)Oc1ccc(-c2cn3cc(C(F)(F)F)ccc3n2)cc1,53.9*,138.2*,30.6,0.5,2.21,
O=C(/C=C/c1ccccc1)c1c(O)n(CCc2ccccc2)c(=O)[nH]c1=O,16.0,99.2,6.5,0.8,1.54,
COC(=O)C(O)(c1ccc(NC(=O)NC2CCCCC2)cc1)C(F)(F)F (stereo unspecified),18.7,144.5*,35.5,0.8,1.16,
COc1cc(/C=C/C(=O)c2c(O)n(CCc3ccccc3)c(=O)[nH]c2=O)ccc1O,55.5*,95.7,3.5,0.4,2.79,
COc1cc(C(=O)Nc2ccc(Br)cc2C(=O)c2ccccc2Cl)cc(OC)c1OC,-3.8,94.8,15.7,1,1,
